From ChEMBL document CHEMBL4257459, “Synergistic antifungal effect of cyclized chalcone derivatives and fluconazole against Candida albicans” (2017)
Converted amounts (≈) assume the structure as drawn.

What was measured:
Candida albicans [1] = assay: Antifungal activity against fluconazole resistant Candida albicans 167-2 by CLSI protocol based broth microdilution method; format: functional
Method in brief: (§1)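 Broth microdilution per CLSI M27-A3 against clinical C. albicans isolates. Strains sub-cultured at least twice on Tryptone Soya Agar, 37 °C, 48 h. Compounds dissolved in DMSO at 2000 μg mL–1 stock. Fluconazole positive control, plus culture, media and vehicle controls. Run in duplicate; MIC in μg mL–1.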

Candida albicans [2] = assay: Antifungal activity against fluconazole resistant Candida albicans A171 by CLSI protocol based broth microdilution method; format: functional; method in brief: as §1
Candida albicans [3] = assay: Antifungal activity against fluconazole resistant Candida albicans 167-1 by CLSI protocol based broth microdilution method; format: functional; method in brief: as §1
Candida albicans [4] = assay: Antifungal activity against fluconazole susceptible Candida albicans 002B1 by CLSI protocol based broth microdilution method; format: functional
Method in brief: (§2)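 Clinical isolates and control strain subcultured at least twice on TSA, 37 °C, 48 h. MICs by CLSI M27-A3 broth microdilution; compounds dissolved in DMSO to 2000 μg mL–1 stock. Fluconazole positive control, culture, media and DMSO vehicle controls in each run. Duplicate experiments; MIC in μg mL–1.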

Candida albicans [5] = assay: Antifungal activity against fluconazole susceptible Candida albicans 003gr by CLSI protocol based broth microdilution method; format: functional; method in brief: as §2
Candida albicans [6] = assay: Antifungal activity against fluconazole susceptible Candida albicans 004gr by CLSI protocol based broth microdilution method; format: functional; method in brief: as §2
Candida albicans [7] = assay: Antifungal activity against fluconazole susceptible Candida albicans 004B1 by CLSI protocol based broth microdilution method; format: functional; method in brief: as §2
Candida albicans [8] = assay: Antifungal activity against fluconazole susceptible Candida albicans 0079gr by CLSI protocol based broth microdilution method; format: functional; method in brief: as §2
Candida albicans [9] = assay: Antifungal activity against fluconazole susceptible Candida albicans 0072gr by CLSI protocol based broth microdilution method; format: functional; method in brief: as §2
Candida albicans [10] = assay: Antifungal activity against Candida albicans ATCC 90028 by CLSI protocol based broth microdilution method; format: functional; method in brief: as §2
Candida albicans [11] = assay: Antifungal activity against fluconazole resistant Candida albicans A171 in presence of fluconazole by CLSI protocol based broth microdilution method; format: functional
Method in brief: (§3)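 Checkerboard-style combination with fluconazole at a 1 : 1 ratio, over concentrations 2–4 fold below each agent's MIC alone, by CLSI broth microdilution. Fractional inhibitory concentration index calculated and interpreted as synergy (<0.5), additive (0.5–1), indifferent or antagonistic.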

Candida albicans [12] = assay: Antifungal activity against fluconazole resistant Candida albicans 167-1 in presence of fluconazole by CLSI protocol based broth microdilution method; format: functional; method in brief: as §3
Candida albicans [13] = assay: Antifungal activity against fluconazole resistant Candida albicans 167-2 in presence of fluconazole by CLSI protocol based broth microdilution method; format: functional; method in brief: as §3
Candida albicans [14] = assay: Antifungal activity against fluconazole susceptible Candida albicans 002B1 in presence of fluconazole by CLSI protocol based broth microdilution method; format: functional
Candida albicans [15] = assay: Antifungal activity against fluconazole susceptible Candida albicans 003gr in presence of fluconazole by CLSI protocol based broth microdilution method; format: functional
Candida albicans [16] = assay: Antifungal activity against fluconazole susceptible Candida albicans 004gr in presence of fluconazole by CLSI protocol based broth microdilution method; format: functional
Candida albicans [17] = assay: Antifungal activity against fluconazole susceptible Candida albicans 004B1 in presence of fluconazole by CLSI protocol based broth microdilution method; format: functional
Candida albicans [18] = assay: Antifungal activity against fluconazole susceptible Candida albicans 0079gr in presence of fluconazole by CLSI protocol based broth microdilution method; format: functional
Candida albicans [19] = assay: Antifungal activity against fluconazole susceptible Candida albicans 0072gr in presence of fluconazole by CLSI protocol based broth microdilution method; format: functional
Candida albicans [20] = assay: Antifungal activity against Candida albicans ATCC 90028 in presence of fluconazole by CLSI protocol based broth microdilution method; format: functional
Candida albicans [21] = assay: Inhibition of ABC efflux pumps in fluconazole resistant Candida albicans A171 assessed as reduction in energy-dependent rhodamine 6G efflux in presence of 0.1 M glucose after 25 mins by fluorescence assay relative to control
Method in brief: (§4)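 Cells grown in TSB at 37 °C for 8 h, washed, resuspended in glucose-free PBS at 1 × 10^8 cells. De-energized 45 min with 5 mM deoxyglucose plus 5 mM dinitrophenol. […] Washed, sampled 5–25 min, then 0.1 M glucose added. Absorbance 527 nm, R6G from standard curve.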

Candida albicans [22] = assay: Inhibition of ABC efflux pumps in fluconazole resistant Candida albicans 167-1 assessed as reduction in energy-dependent rhodamine 6G efflux in presence of 0.1 M glucose after 25 mins […] relative to control
Candida albicans [23] = assay: Inhibition of ABC efflux pumps in fluconazole resistant Candida albicans 167-2 assessed as reduction in energy-dependent rhodamine 6G efflux in presence of 0.1 M glucose after 25 mins […] relative to control
Candida albicans [24] = assay: Inhibition of ABC efflux pumps in fluconazole susceptible Candida albicans 002B1 assessed as reduction in energy-dependent rhodamine 6G efflux in presence of 0.1 M glucose after 25 mins […] relative to control
Candida albicans [25] = assay: Inhibition of ABC efflux pumps in fluconazole susceptible Candida albicans 003gr assessed as reduction in energy-dependent rhodamine 6G efflux in presence of 0.1 M glucose after 25 mins […] relative to control
Candida albicans [26] = assay: Inhibition of ABC efflux pumps in fluconazole susceptible Candida albicans 004gr assessed as reduction in energy-dependent rhodamine 6G efflux in presence of 0.1 M glucose after 25 mins by fluorescence assay relative to control; method in brief: as §4
Candida albicans [27] = assay: Inhibition of ABC efflux pumps in fluconazole susceptible Candida albicans 004B1 assessed as reduction in energy-dependent rhodamine 6G efflux in presence of 0.1 M glucose after 25 mins by fluorescence assay relative to control; method in brief: as §4
Candida albicans [28] = assay: Inhibition of ABC efflux pumps in fluconazole susceptible Candida albicans 0079gr assessed as reduction in energy-dependent rhodamine 6G efflux in presence of 0.1 M glucose after 25 mins by fluorescence assay relative to control; method in brief: as §4
Candida albicans [29] = assay: Inhibition of ABC efflux pumps in fluconazole susceptible Candida albicans 0072gr assessed as reduction in energy-dependent rhodamine 6G efflux in presence of 0.1 M glucose after 25 mins […] relative to control
Candida albicans [30] = assay: Inhibition of ergosterol biosynthesis in fluconazole resistant Candida albicans A171 at 0.5 to 1 times MIC relative to control; format: functional
Method in brief: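 Total sterols quantified by alcoholic KOH extraction in cells grown in 50 ml TSB with compounds at MIC and ½ MIC; untreated and 8 μg mL–1 fluconazole controls. Spectral scan; ergosterol content from A281.5 and A230 absorbances, dilution factor and pellet weight, correcting for 24(28) DHE.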

Candida albicans [31] = assay: Inhibition of ergosterol biosynthesis in fluconazole susceptible Candida albicans ATCC 90028 at 0.5 to 1 times MIC relative to control; format: functional
Method in brief: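 ATCC90028 grown in 50 ml TSB with MIC and ½ MIC of compound; untreated and 8 μg mL–1 fluconazole controls. Sterols extracted by alcoholic KOH method and spectrophotometrically scanned; ergosterol % calculated from A281.5 and A230 (E values 290 and 518) with dilution factor, per pellet weight.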

Candida albicans [32] = assay: Down regulation of ERG11 gene expression in fluconazole resistant Candida albicans A171 at MIC after 2 hrs by qRT PCR analysis relative to control; format: functional
Method in brief: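 Cells exposed 2 h to test agents at MIC. Total RNA isolated, cDNA synthesized, qPCR for ERG11 with ACT1 as endogenous control. Triplicate independent experiments, reported as mean ± standard deviation.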

Candida albicans [33] = assay: Down regulation of ERG11 gene expression in fluconazole susceptible Candida albicans ATCC 90028 at MIC after 2 hrs by qRT PCR analysis relative to control; format: functional
Method in brief: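 Cells exposed to compound at MIC for 2 h; total RNA isolated, cDNA synthesised, ERG11 measured by real-time qPCR with ACT1 as endogenous control. Triplicate independent experiments; mean ± standard deviation.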

Structure (SMILES) | MIC (Candida albicans [1]) | MIC (Candida albicans [2]) | MIC (Candida albicans [3]) | MIC (Candida albicans [4]) | MIC (Candida albicans [5]) | MIC (Candida albicans [6]) | MIC (Candida albicans [7]) | MIC (Candida albicans [8]) | MIC (Candida albicans [9]) | MIC (Candida albicans [10]) | fractional inhibitory concentration index (FICI) (Candida albicans [11]) | fractional inhibitory concentration index (FICI) (Candida albicans [12]) | fractional inhibitory concentration index (FICI) (Candida albicans [13]) | fractional inhibitory concentration index (FICI) (Candida albicans [14]) | fractional inhibitory concentration index (FICI) (Candida albicans [15]) | fractional inhibitory concentration index (FICI) (Candida albicans [16]) | fractional inhibitory concentration index (FICI) (Candida albicans [17]) | fractional inhibitory concentration index (FICI) (Candida albicans [18]) | fractional inhibitory concentration index (FICI) (Candida albicans [19]) | fractional inhibitory concentration index (FICI) (Candida albicans [20]) | also measured
S=C1NC(c2ccccc2)=CC(c2ccc(C3C=C(c4ccccc4)NC(=S)N3)cc2)N1 (stereo unspecified) | 2 µg/mL (≈ 4.4 µM) | 2 µg/mL (≈ 4.4 µM) | 2 µg/mL (≈ 4.4 µM) | 0.125 to 1 µg/mL (≈ 0.275 to 2.2 µM) | 0.125 to 1 µg/mL (≈ 0.275 to 2.2 µM) | 0.125 to 1 µg/mL (≈ 0.275 to 2.2 µM) | 0.125 to 1 µg/mL (≈ 0.275 to 2.2 µM) | 0.125 to 1 µg/mL (≈ 0.275 to 2.2 µM) | 0.125 to 1 µg/mL (≈ 0.275 to 2.2 µM) | 0.125 to 1 µg/mL (≈ 0.275 to 2.2 µM) | 0.25 - 0.251 | 0.25 - 0.251 | 0.25 - 0.251 | 0.13 - 0.31 | 0.13 - 0.31 | 0.13 - 0.31 | 0.13 - 0.31 | 0.127 | 0.13 - 0.31 | 0.13 - 0.31 | inhibition (Candida albicans [21]): 28%; inhibition (Candida albicans [22]): 28%; inhibition (Candida albicans [23]): 28%; inhibition (Candida albicans [24]): 28%; inhibition (Candida albicans [25]): 28%; inhibition (Candida albicans [26]): 28%; inhibition (Candida albicans [27]): 28%; inhibition (Candida albicans [28]): 28%; inhibition (Candida albicans [29]): 28%; inhibition (INH) (Candida albicans [30]): 49 - 94%; inhibition (INH) (Candida albicans [31]): 66 - 99%; fold change (FC) (Candida albicans [32]): 1.25 - 10; fold change (FC) (Candida albicans [33]): 1.5 - 13
NC(=S)N1N=C(c2ccccc2)CC1c1ccc(C2CC(c3ccccc3)=NN2C(N)=S)cc1 (stereo unspecified) | 125 to 500 µg/mL (≈ 258 to 1030 µM) | 125 to 500 µg/mL (≈ 258 to 1030 µM) | 125 to 500 µg/mL (≈ 258 to 1030 µM) | 8 to 125 µg/mL (≈ 16.5 to 258 µM) | 8 to 125 µg/mL (≈ 16.5 to 258 µM) | 8 to 125 µg/mL (≈ 16.5 to 258 µM) | 8 to 125 µg/mL (≈ 16.5 to 258 µM) | 8 to 125 µg/mL (≈ 16.5 to 258 µM) | 8 to 125 µg/mL (≈ 16.5 to 258 µM) | 8 to 125 µg/mL (≈ 16.5 to 258 µM) | 0.372 - 1.5 | 0.372 - 1.5 | 0.372 - 1.5 | 0.53 - 2.19 | 0.53 - 2.19 | 0.53 - 2.19 | 0.53 - 2.19 | 0.53 - 2.19 | 0.53 - 2.19 | 0.53 - 2.19 | inhibition (Candida albicans [21]): < 20%; inhibition (Candida albicans [22]): < 20%; inhibition (Candida albicans [23]): < 20%; inhibition (Candida albicans [24]): < 20%; inhibition (Candida albicans [25]): < 20%; inhibition (Candida albicans [26]): < 20%; inhibition (Candida albicans [27]): < 20%; inhibition (Candida albicans [28]): < 20%; inhibition (Candida albicans [29]): < 20%; inhibition (INH) (Candida albicans [30]): 49 - 94%; inhibition (INH) (Candida albicans [31]): 66 - 99%; fold change (FC) (Candida albicans [32]): 1.25 - 10; fold change (FC) (Candida albicans [33]): 1.5 - 13
